PMI act – activators of human phosphomannose isomerase. P34949. purified human PMI, coupled resazurin fluorescence, 20 min; stronger effect = higher value; 1 = vehicle control, 0 substrate-free wells. activation factor at 20 µM. hit rate 0.005% among 190,000;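 active = activation factor of 2 or more at 20 µM, relative to plate controls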
Target sequence (P34949 whole entry, looked up): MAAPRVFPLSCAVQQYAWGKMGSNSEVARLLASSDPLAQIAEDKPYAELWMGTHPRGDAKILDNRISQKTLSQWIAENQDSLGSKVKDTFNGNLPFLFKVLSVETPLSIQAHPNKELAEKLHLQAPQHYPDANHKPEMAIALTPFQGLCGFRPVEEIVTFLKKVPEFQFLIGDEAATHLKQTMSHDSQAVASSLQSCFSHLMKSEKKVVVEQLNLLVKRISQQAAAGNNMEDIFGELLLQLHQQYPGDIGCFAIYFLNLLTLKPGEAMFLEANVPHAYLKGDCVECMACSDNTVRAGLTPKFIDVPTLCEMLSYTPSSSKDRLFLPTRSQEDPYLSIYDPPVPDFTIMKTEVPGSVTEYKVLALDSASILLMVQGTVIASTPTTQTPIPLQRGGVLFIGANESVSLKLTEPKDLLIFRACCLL
bCat KO growth – beta-catenin-lacking colon tumor cell growth suppression; AID 818; HCT116 beta-catenin knockout viability, CellTiter-Glo, 60 h; stronger effect = lower value; hit rate 1.5% among 140,000; viability, % at 10 µM;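 active = viability at or under a set limit, the compound median less 4 SD, cut at about 6% in these data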
PMI act satM6P – increases human PMI activity with near-saturating mannose 6-phosphate; P34949; activation factor at 20 µM; hit rate 0.34% among 190,000; coupled PMI enzyme assay, resazurin fluorescence, 20 min; stronger effect = higher value; 1 = untreated enzyme, 0 = substrate-free blank;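 active = activation factor of 2 or more at 20 µM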
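Test system: Human PMI in coupled enzyme assay | Input: 15 ng/mL PMI | Medium: HEPES-buffered pH 7.4 with magnesium and detergent | Compound: One concentration, 20 µM, in 1% DMSO | Incubation: Enzyme reaction with compound 20 min at room temperature | Detection: Diaphorase-driven resazurin-to-resorufin fluorescence, excitation 544, emission 590 nm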
L major viab – Leishmania major promastigote growth inhibition; Leishmania major promastigotes, resazurin fluorescence viability; inhibition, % at 10 µM; hit rate 9% among 200,000; AID 1063; in the data active = inhibition above about 50%;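 also: promastigotes grown with compound for 44 hours at 28 °C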
HCT116 PTEN-null – growth suppressors of cells with PTEN tumor suppressor deletion | HCT116 PTEN-null viability, CellTiter-Glo, 60 h; stronger effect = lower value | viability, % at 10 µM | hit rate 1.2% among 140,000;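 active = viability at or below a set limit, 4 SD under the median of all tested compounds, cut at about 3.7% in these data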;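 also: PTEN knockout HCT116 line with beta catenin targeted HCT116 as companion control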
A number is an active result; – = inactive; · = no result shown. Shown are actives, neighbours in structure and some others; about 9.6% of the full set was active somewhere.

SMILES	PMI act	bCat KO growth	PMI act satM6P	L major viab	HCT116 PTEN-null
CCOC(=O)N1CCN(CC(O)COc2ccccc2C(C)CC)CC1 (configuration not stated)	–	–	–	91	–
C#CC(CC)(CC)NC(=S)Nc1cccc(C(C)=O)c1	–	–	–	–	–
Cc1oc(-c2ccc(Cl)cc2)nc1CN1CCC(C(=O)NCc2cccs2)CC1	–	–	–	–	–
CN1CCN(C(CNS(=O)(=O)c2ccc(F)cc2)c2cccnc2)CC1 (configuration not stated)	–	–	–	–	–
O=[N+]([O-])c1ccccc1S(=O)(=O)Oc1ccccc1/C=N/n1cnnc1	–	–	–	72	–
CO/N=C/c1ccc(OC)c(Oc2nc(OC)cc(OC)n2)c1	–	·	–	–	·
O=S(=O)(N/N=C\C=C\c1ccccc1)c1ccc(Cl)cc1	–	–	–	92	–
Cc1ccc(C(=O)NC(=S)NCc2ccco2)cc1	–	·	–	–	·
COc1cc(C2N(c3ccccc3)CCN2c2ccccc2)cc(OC)c1OC	–	–	–	–	–
Cc1ccc(Nc2nc(CSc3nnc(-c4ccccc4C)n3C)cs2)cc1	–	–	–	–	–
COc1ccc(N2CCN(C(c3cccs3)c3nnnn3C3CCCC3)CC2)cc1 (configuration not stated)	–	–	–	–	–
COc1ccc(/C=N/Nc2nc(-c3cccc(S(=O)(=O)N4CCCC4)c3)cs2)c(OC)c1	–	–	–	69.2	–
O=c1c2c(n3nnnc3n1-c1ccccc1)-c1ccccc1CC21CCCC1	–	–	–	–	–
O=C(c1ccccc1)c1ccc(OCC(O)CN2CCN(Cc3ccccc3)CC2)cc1 (configuration not stated)	–	–	–	96	–
FC(F)(F)c1ccc(Nc2nnnc3ccccc23)cc1	–	·	–	–	·
Cc1noc(C)c1S(=O)(=O)N1CCC(C(=O)Nc2ccccn2)CC1	–	–	–	–	–
COc1ccc(N(CC(=O)NCCSCc2ccco2)S(=O)(=O)c2ccc(C)cc2)cc1	–	·	–	–	·
Cc1cc(C)cc(N(CC(=O)NCc2ccco2)C(=O)CCC(=O)Nc2nccs2)c1	·	·	·	78	·
CCCOC(=O)c1ccc(OCC(O)CN2CCN(C(=O)c3ccccc3)CC2)cc1 (configuration not stated)	–	–	–	–	–
COC(=O)c1ccc(Oc2c(C(F)(F)F)oc3c(CN4CCN(C)CC4)c(O)ccc3c2=O)cc1	–	–	–	100	–
O=C(CC(O)(c1ccccc1)C(F)(F)C(F)F)c1cccs1 (configuration not stated)	–	–	–	–	–
Cn1c(C(=O)NCCN2CCCCCC2)cc2c(=O)n(C)c3ccccc3c21	–	–	–	69.7	–
COc1ccc(Br)cc1/C=N/Nc1cccc(C(=O)O)c1	–	–	–	–	–
CN1CCN(C(=S)c2ccc(-c3cccc(Cl)c3Cl)o2)CC1	–	–	–	95	–
O=C(CSc1nnc(-c2ccncc2)o1)NCc1ccccc1	–	–	–	50	–
SMILES	PMI act	bCat KO growth	PMI act satM6P	L major viab	HCT116 PTEN-null
Cc1ccc(-c2nn(-c3ccccc3)cc2CNCc2ccccc2)cc1	–	·	–	62	·
O=C(NCC1CCCO1)C(c1cccs1)N(Cc1cccs1)C(=O)c1ccc(-c2ccccc2)[nH]1 (configuration not stated)	–	–	–	99	–
Clc1ccc(SCCOCCN2CCc3ccccc3C2)cc1	–	·	–	88.1	·
CCNC(=S)N(CCc1ccccc1C)Cc1cc2cc(OC)c(OC)cc2[nH]c1=O	–	–	–	75	–
Clc1cccc(N/N=C/c2ccc(N3CCOCC3)s2)c1	–	–	–	–	–
CCOC(=O)c1cc(C#N)c(N2CCN(C)CC2)nc1-c1ccccc1	–	·	–	89	·
COc1ccc(CNC(=O)c2coc(=O)c3ccccc23)c(OC)c1	–	·	–	–	·
Cc1nc(SCn2nnc3ccccc3c2=O)c2c(C)c(C)sc2n1	–	·	–	·	·
Cc1ccc(NC(=S)NC2CCN(Cc3ccccc3)CC2)cc1C	–	·	–	94	·
COc1ccc(C(=O)/C=C/c2ccc(OC)c(COc3ccccc3F)c2)cc1	–	–	–	–	–
COc1cccc(-c2cnc(NCc3cc(Cl)ccc3O)n2C)c1	–	–	–	63	–
O=C(N=Nc1c(O)[nH]c2ccccc12)c1ccco1	–	·	–	–	·
CCn1cc([N+](=O)[O-])c(C(=O)Nc2ccn(Cc3ccccc3F)n2)n1	–	–	–	–	–
Cc1cc(C)c2nc(NC(=O)[C@@H](NC(=O)c3cccc(S(=O)(=O)N4CCOCC4)c3)C(C)C)sc2c1	–	–	–	97	–
Cc1cc(C)n(-c2ccc(C(=O)OCC(=O)Nc3ccc([N+](=O)[O-])cc3)cc2)n1	–	–	–	–	–
c1csc(CN2CCOCC2)c1	–	–	–	–	–
O=C(NC1CCCCC1)C(Cc1ccccc1)NS(=O)(=O)c1cccs1 (configuration not stated)	–	–	–	–	–
CS(=O)(=O)N(CC(=O)N1CCN(c2ccccc2)CC1)c1ccc(Cl)c(C(F)(F)F)c1	–	–	–	89	–
CC(=O)Nc1ccc(OCC(O)Cn2c3ccccc3c3ccccc32)c(C)c1 (configuration not stated)	–	–	–	75	–
COc1ccc2cc(-c3csc(-c4cccnc4)n3)ccc2c1	–	–	–	–	–
Cc1ccc(S(=O)(=O)NCCC2(C(C)C)CCOC(C)(C)C2)cc1 (configuration not stated)	–	–	–	95.2	–
O=C(NCCCN1CCN(c2cccc(Cl)c2)CC1)c1ccc(N2CCCC2=O)cc1	–	–	–	97.5	–
CC(C)CC(=O)NC(=S)N1CCN(c2ccc([N+](=O)[O-])cc2Cl)CC1	–	–	–	–	–
COc1ccc(C=O)cc1Cn1ccnc1C	–	·	–	–	·
CN=c1sc2ccccc2n1CC(O)COc1ccccc1 (configuration not stated)	–	–	–	–	–
SMILES	PMI act	bCat KO growth	PMI act satM6P	L major viab	HCT116 PTEN-null
O=C(Cc1ccc(Cl)cc1)Oc1cccc2cccnc12	–	4.2	–	97	3.0
CC1NC(=S)N(C2CCCCC2)C1=O (configuration not stated)	–	·	–	–	·
C/C(=N\N1CCN(C)CC1)c1ccc(Cl)c(Cl)c1	–	·	–	81.3	·
COC(=O)c1ccccc1NC(=S)NC(NC(=O)c1ccccc1[N+](=O)[O-])C(Cl)(Cl)Cl (configuration not stated)	–	–	–	95.6	–
COc1ccc(C(NC(=O)c2cccnc2)c2cc(Cl)c3cccnc3c2O)cc1OC (configuration not stated)	–	–	–	98.1	–
Cc1ccc(CC(=O)NCC(c2ccco2)N(C)C)cc1C (configuration not stated)	–	·	–	–	·
c1ccc(CCn2c(SCc3ccccc3)nnc2-c2ccncc2)cc1	–	–	–	–	–
Cc1cc(OCC(O)CN2CCN(C)CC2)ccc1C(C)C (configuration not stated)	–	–	–	90	–
Cc1ccc(Cn2ncc3c(N4CCN(c5ccc(C)cc5)CC4)ncnc32)cc1	–	–	–	–	–
c1ccc(C2Nc3ccccc3-c3nc4ccccc4n32)nc1 (configuration not stated)	–	–	–	–	–
